Measurements as given in article PMC6221089 (Diabetes, Obesity & Metabolism, 2018).
No end group written: not given here.

Experiments:
[1] = tested on: counterregulatory responses to hypoglycaemia; details: cited from earlier work
[2] = LEADER trial; cited from earlier work
plasma glucose = type: in vivo, people with type 2 diabetes
Method in brief: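 Clamp performed about 48 h after the 13th dose, with four 30-min target PG levels. AUC of glucose infusion rate computed at each level. Fasting PG measured on the morning of the day before the clamp. Recovery defined as PG ≥4.0 mmol/L, timed from termination of the insulin infusion at nadir; spontaneous recovery meant reaching this <40 min.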

[3] = tested on: people with type 2 diabetes; assay: Safety assessments; type: in vivo
Method in brief: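 Treatment-emergent adverse events counted from baseline to the follow-up visit: those starting on or after the first treatment day and no later than follow-up. Dosing was once-weekly s.c. self-injection for 13 doses per crossover period (0.25, 0.5, then 1.0 mg escalation; placebo volume-matched). Follow-up was in the final week of the second 5-week sampling period.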

[4] = tested on: people with type 2 diabetes; assay: Vital signs during the hypoglycaemic clamp; type: in vivo
Method in brief: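 Heart rate and systolic and diastolic BP recorded at each 30-min target PG level of the stepwise hypoglycaemic clamp. Each value is the mean of two readings, at 0 and 30 min. The clamp was run about 48 h after the 13th weekly s.c. dose, with participants fasted and supine or semi-supine.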

[5] = tested on: people with type 2 diabetes; type: in vivo
Method in brief: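 Stepwise hypoglycaemic clamp about 48 h after the 13th weekly s.c. dose; participants fasted (water allowed), supine or semi-supine, with 30-min target PG plateaux. At each target level, symptoms were scored on the Edinburgh Hypoglycaemia Scale and recognition recorded as a yes/no answer to "Do you feel hypo?".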

[6] = once-weekly s.c. treatment, 13 doses

Compound: liraglutide: GLP‐1 receptor agonist with a similar structure to semaglutide but a different pharmacokinetic profile
- Effect on the counterregulatory responses to hypoglycaemia [1]: no effect
- Incidence of severe hypoglycaemia compared with placebo [2]: statistically significantly lower

Compound: Native GLP‐1: incretin hormone secreted by intestinal L cells in response to food intake (HAEGTFTSDVSSYLEGQAAKEFIAWLVKGR; ends and bridges not checked; UniProt P01275 98-127, looked up)
- Effect on the response to hypoglycaemia ([1]; healthy volunteers): no effect

Compound: CC[C@H](C)[C@H](NC(=O)[C@H](Cc1ccccc1)NC(=O)[C@H](CCC(=O)O)NC(=O)[C@H](CCCCNC(=O)COCCOCCNC(=O)COCCOCCNC(=O)CC[C@H](NC(=O)CCCCCCCCCCCCCCCCC(=O)O)C(=O)O)NC(=O)[C@H](C)NC(=O)[C@H](C)NC(=O)[C@H](CCC(N)=O)NC(=O)CNC(=O)[C@H](CCC(=O)O)NC(=O)[C@H](CC(C)C)NC(=O)[C@H](Cc1ccc(O)cc1)NC(=O)[C@H](CO)NC(=O)[C@H](CO)NC(=O)[C@@H](NC(=O)[C@H](CC(=O)O)NC(=O)[C@H](CO)NC(=O)[C@@H](NC(=O)[C@H](Cc1ccccc1)NC(=O)[C@@H](NC(=O)CNC(=O)[C@H](CCC(=O)O)NC(=O)C(C)(C)NC(=O)[C@@H](N)Cc1cnc[nH]1)[C@@H](C)O)[C@@H](C)O)C(C)C)C(=O)N[C@@H](C)C(=O)N[C@@H](Cc1c[nH]c2ccccc12)C(=O)N[C@@H](CC(C)C)C(=O)N[C@H](C(=O)N[C@@H](CCCNC(=N)N)C(=O)NCC(=O)N[C@@H](CCCNC(=N)N)C(=O)NCC(=O)O)C(C)C [semaglutide]
- Time to reach recovery (PG ≥4.0 mmol/L) (plasma glucose; geometric mean): 44 min
- Proportion of participants who recovered spontaneously (plasma glucose; reaching PG ≥4.0 mmol/L < 40 minutes after termination of the insulin infusion at nadir): ~ 50%
- Severity of adverse events ([3]; all events, both treatments): mild or moderate
- Clinical laboratory assessments (including amylase, lipase and calcitonin), physical examination or ECG ([3]; baseline to follow-up): No safety findings
- Development of anti-semaglutide antibodies ([3]; baseline to follow-up): no participant developed anti‐semaglutide antibodies
- Deaths or pancreatitis cases ([3]; during the trial): No deaths or pancreatitis cases
- Diastolic BP, mean (SD) change from baseline to end-of-treatment [3, 6]: −2 [10] mm Hg
- Heart rate, mean (SD) change from baseline to end-of-treatment [3, 6]: 6 [8] beats/min
- Systolic BP, mean (SD) change from baseline to end-of-treatment [3, 6]: −8 [16] mm Hg
- Response to hypoglycaemia for heart rate, systolic or diastolic BP vs placebo [4]: no systematic differences
- Estimated mean hypoglycaemic symptom score vs placebo ([5]; Edinburgh Hypoglycaemia Scale, target PG level 5.5 mmol/L): No difference
- Effect on cognitive function ([5]; Trail Making-B, Digit Symbol Substitution, Four-Choice Reaction Time tests, all PG levels): no effect
- Hypoglycaemia recognition, answer to "Do you feel hypo?" ([5]; target level 5.5 mmol/L): all participants answered “no”
